# Laboratory results reported in ChEMBL document CHEMBL5058577, “EUbOPEN Chemogenomics Library 2 (Multiplex)” (2022).
# Test system: U2OS
# Assay: Multiplex assay against U2OS
# Format: toxicity, cell-based
# Conditions: human
# How it was run: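 Imaging took place on a CQ1 microscope at 37°C and 5% CO2 once compound had been added to live cells stained at seeding with Hoechst33342, BioTracker Green Microtubule Cytoskeleton Dye, MitoTracker Red and Annexin V Alexa Fluor 680. CellPathfinder machine-learning gating classed cells as Hoechst high-intensity objects or normal cells, classed normal cells as having healthy, pyknosed or fragmented nuclei, and classed pyknosed cells as mitotic or apoptotic. Tubulin, mitochondrial-mass and membrane-permeability phenotypes are per cents of the healthy-nucleus cells.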
# [1] = 12 h, 1 µM, compound concentration 1 uM, replicate 1
# [2] = 12 h, 1 µM, compound concentration 1 uM, replicate 2
# [3] = 12 h, 10 µM, compound concentration 10 uM, replicate 1
# [4] = 12 h, 10 µM, compound concentration 10 uM, replicate 2
# [5] = 24 h, 1 µM, compound concentration 1 uM, replicate 1
# [6] = 24 h, 1 µM, compound concentration 1 uM, replicate 2
# [7] = 24 h, 10 µM, compound concentration 10 uM, replicate 1
# [8] = 24 h, 10 µM, compound concentration 10 uM, replicate 2
# [9] = 48 h, 1 µM, compound concentration 1 uM, replicate 1
# [10] = 48 h, 1 µM, compound concentration 1 uM, replicate 2
# [11] = 48 h, 10 µM, compound concentration 10 uM, replicate 1
# [12] = 48 h, 10 µM, compound concentration 10 uM, replicate 2
smiles,measurement,setting,value
CCCN1CCC[C@@H]2Cc3n[nH]cc3C[C@H]21.Cl [QUINPIROLE HYDROCHLORIDE],Population Apoptotic (%),[1],71%
same,Population Fragmented Nuclei (%),[1],31%
same,Population Healthy Nuclei (%),[1],60%
same,Population Hoechst High Intensity Objects (%),[1],2%
same,Population Membrane Permeable-Phenotype (%),[1],7%
same,Population Mitochondria Different-Phenotype (%),[1],1%
same,Population Mitotic Cells (%),[1],28%
same,Population Normal (%),[1],97%
same,Population Pyknosed Nuclei (%),[1],8%
same,Population Tubulin-Different-Phenotype (%),[1],3%
same,Total Cell Count,[1],265
same,Population Apoptotic (%),[2],61%
same,Population Fragmented Nuclei (%),[2],21%
same,Population Healthy Nuclei (%),[2],67%
same,Population Hoechst High Intensity Objects (%),[2],0%
same,Population Membrane Permeable-Phenotype (%),[2],2%
same,Population Mitotic Cells (%),[2],38%
same,Population Normal (%),[2],100%
same,Population Pyknosed Nuclei (%),[2],11%
same,Population Tubulin-Different-Phenotype (%),[2],2%
same,Total Cell Count,[2],118
same,Population Apoptotic (%),[3],58%
same,Population Fragmented Nuclei (%),[3],19%
same,Population Healthy Nuclei (%),[3],72%
same,Population Hoechst High Intensity Objects (%),[3],1%
same,Population Membrane Permeable-Phenotype (%),[3],2%
same,Population Mitochondria Different-Phenotype (%),[3],0%
same,Population Mitotic Cells (%),[3],41%
same,Population Normal (%),[3],98%
same,Population Pyknosed Nuclei (%),[3],7%
same,Population Tubulin-Different-Phenotype (%),[3],1%
same,Total Cell Count,[3],228
same,Population Apoptotic (%),[4],100%
same,Population Fragmented Nuclei (%),[4],9%
same,Population Healthy Nuclei (%),[4],85%
same,Population Hoechst High Intensity Objects (%),[4],2%
same,Population Membrane Permeable-Phenotype (%),[4],6%
same,Population Mitochondria Different-Phenotype (%),[4],5%
same,Population Mitotic Cells (%),[4],0%
same,Population Normal (%),[4],97%
same,Population Pyknosed Nuclei (%),[4],4%
same,Population Tubulin-Different-Phenotype (%),[4],2%
same,Total Cell Count,[4],126
same,Population Apoptotic (%),[5],68%
same,Population Fragmented Nuclei (%),[5],27%
same,Population Healthy Nuclei (%),[5],64%
same,Population Hoechst High Intensity Objects (%),[5],1%
same,Population Membrane Permeable-Phenotype (%),[5],4%
same,Population Mitochondria Different-Phenotype (%),[5],3%
same,Population Mitotic Cells (%),[5],31%
same,Population Normal (%),[5],98%
same,Population Pyknosed Nuclei (%),[5],7%
same,Population Tubulin-Different-Phenotype (%),[5],3%
same,Total Cell Count,[5],299
same,Population Apoptotic (%),[6],77%
same,Population Fragmented Nuclei (%),[6],18%
same,Population Healthy Nuclei (%),[6],68%
same,Population Hoechst High Intensity Objects (%),[6],0%
same,Population Mitochondria Different-Phenotype (%),[6],4%
same,Population Mitotic Cells (%),[6],22%
same,Population Normal (%),[6],100%
same,Population Pyknosed Nuclei (%),[6],13%
same,Population Tubulin-Different-Phenotype (%),[6],4%
same,Total Cell Count,[6],138
same,Population Apoptotic (%),[7],88%
same,Population Fragmented Nuclei (%),[7],13%
same,Population Healthy Nuclei (%),[7],80%
same,Population Hoechst High Intensity Objects (%),[7],2%
same,Population Membrane Permeable-Phenotype (%),[7],2%
same,Population Mitochondria Different-Phenotype (%),[7],0%
same,Population Mitotic Cells (%),[7],11%
same,Population Normal (%),[7],97%
same,Population Pyknosed Nuclei (%),[7],6%
same,Population Tubulin-Different-Phenotype (%),[7],1%
same,Total Cell Count,[7],281
same,Population Apoptotic (%),[8],92%
same,Population Fragmented Nuclei (%),[8],9%
same,Population Healthy Nuclei (%),[8],82%
same,Population Hoechst High Intensity Objects (%),[8],0%
same,Population Membrane Permeable-Phenotype (%),[8],0%
same,Population Mitochondria Different-Phenotype (%),[8],1%
same,Population Mitotic Cells (%),[8],7%
same,Population Normal (%),[8],99%
same,Population Pyknosed Nuclei (%),[8],8%
same,Population Tubulin-Different-Phenotype (%),[8],0%
same,Total Cell Count,[8],163
same,Population Apoptotic (%),[9],75%
same,Population Fragmented Nuclei (%),[9],19%
same,Population Healthy Nuclei (%),[9],74%
same,Population Hoechst High Intensity Objects (%),[9],1%
same,Population Membrane Permeable-Phenotype (%),[9],4%
same,Population Mitochondria Different-Phenotype (%),[9],1%
same,Population Mitotic Cells (%),[9],25%
same,Population Normal (%),[9],98%
same,Population Pyknosed Nuclei (%),[9],6%
same,Population Tubulin-Different-Phenotype (%),[9],2%
same,Total Cell Count,[9],425
same,Population Apoptotic (%),[10],78%
same,Population Fragmented Nuclei (%),[10],17%
same,Population Healthy Nuclei (%),[10],69%
same,Population Hoechst High Intensity Objects (%),[10],3%
same,Population Mitochondria Different-Phenotype (%),[10],5%
same,Population Mitotic Cells (%),[10],21%
same,Population Normal (%),[10],96%
same,Population Pyknosed Nuclei (%),[10],13%
same,Total Cell Count,[10],180
same,Population Apoptotic (%),[11],86%
same,Population Fragmented Nuclei (%),[11],11%
same,Population Healthy Nuclei (%),[11],78%
same,Population Hoechst High Intensity Objects (%),[11],3%
same,Population Membrane Permeable-Phenotype (%),[11],4%
same,Population Mitochondria Different-Phenotype (%),[11],1%
same,Population Mitotic Cells (%),[11],13%
same,Population Normal (%),[11],96%
same,Population Pyknosed Nuclei (%),[11],9%
same,Population Tubulin-Different-Phenotype (%),[11],3%
same,Total Cell Count,[11],386
same,Population Apoptotic (%),[12],91%
same,Population Fragmented Nuclei (%),[12],12%
same,Population Hoechst High Intensity Objects (%),[12],1%
same,Population Membrane Permeable-Phenotype (%),[12],6%
same,Population Mitochondria Different-Phenotype (%),[12],4%
same,Population Mitotic Cells (%),[12],8%
same,Population Normal (%),[12],98%
same,Population Tubulin-Different-Phenotype (%),[12],2%
same,Total Cell Count,[12],251
Cl.Clc1ccc2nsnc2c1NC1=NCCN1 [TIZANIDINE HYDROCHLORIDE],Population Apoptotic (%),[1],82%
same,Population Fragmented Nuclei (%),[1],20%
same,Population Healthy Nuclei (%),[1],73%
same,Population Hoechst High Intensity Objects (%),[1],2%
same,Population Membrane Permeable-Phenotype (%),[1],6%
same,Population Mitochondria Different-Phenotype (%),[1],1%
same,Population Mitotic Cells (%),[1],17%
same,Population Normal (%),[1],97%
same,Population Pyknosed Nuclei (%),[1],5%
same,Population Tubulin-Different-Phenotype (%),[1],2%
same,Total Cell Count,[1],306
same,Population Apoptotic (%),[2],85%
same,Population Fragmented Nuclei (%),[2],10%
same,Population Healthy Nuclei (%),[2],78%
same,Population Hoechst High Intensity Objects (%),[2],1%
same,Population Membrane Permeable-Phenotype (%),[2],3%
same,Population Mitochondria Different-Phenotype (%),[2],2%
same,Population Mitotic Cells (%),[2],14%
same,Population Normal (%),[2],98%
same,Population Pyknosed Nuclei (%),[2],10%
same,Population Tubulin-Different-Phenotype (%),[2],3%
same,Total Cell Count,[2],140
same,Population Apoptotic (%),[3],77%
same,Population Fragmented Nuclei (%),[3],31%
same,Population Healthy Nuclei (%),[3],61%
same,Population Hoechst High Intensity Objects (%),[3],2%
same,Population Membrane Permeable-Phenotype (%),[3],7%
same,Population Mitochondria Different-Phenotype (%),[3],2%
same,Population Mitotic Cells (%),[3],22%
same,Population Normal (%),[3],97%
same,Population Pyknosed Nuclei (%),[3],6%
same,Population Tubulin-Different-Phenotype (%),[3],2%
same,Total Cell Count,[3],280
same,Population Apoptotic (%),[4],90%
same,Population Fragmented Nuclei (%),[4],22%
same,Population Healthy Nuclei (%),[4],66%
same,Population Membrane Permeable-Phenotype (%),[4],14%
same,Population Mitochondria Different-Phenotype (%),[4],7%
same,Population Mitotic Cells (%),[4],10%
same,Population Pyknosed Nuclei (%),[4],10%
same,Population Tubulin-Different-Phenotype (%),[4],15%
same,Total Cell Count,[4],98
same,Population Apoptotic (%),[5],90%
same,Population Fragmented Nuclei (%),[5],19%
same,Population Healthy Nuclei (%),[5],72%
same,Population Hoechst High Intensity Objects (%),[5],0%
same,Population Membrane Permeable-Phenotype (%),[5],4%
same,Population Mitochondria Different-Phenotype (%),[5],2%
same,Population Mitotic Cells (%),[5],9%
same,Population Normal (%),[5],99%
same,Population Pyknosed Nuclei (%),[5],8%
same,Population Tubulin-Different-Phenotype (%),[5],5%
same,Total Cell Count,[5],381
same,Population Apoptotic (%),[6],89%
same,Population Fragmented Nuclei (%),[6],15%
same,Population Healthy Nuclei (%),[6],73%
same,Population Hoechst High Intensity Objects (%),[6],4%
same,Population Membrane Permeable-Phenotype (%),[6],7%
same,Population Mitochondria Different-Phenotype (%),[6],4%
same,Population Mitotic Cells (%),[6],10%
same,Population Normal (%),[6],95%
same,Population Pyknosed Nuclei (%),[6],11%
same,Population Tubulin-Different-Phenotype (%),[6],6%
same,Total Cell Count,[6],172
same,Population Apoptotic (%),[7],65%
same,Population Fragmented Nuclei (%),[7],29%
same,Population Healthy Nuclei (%),[7],62%
same,Population Hoechst High Intensity Objects (%),[7],2%
same,Population Membrane Permeable-Phenotype (%),[7],4%
same,Population Mitochondria Different-Phenotype (%),[7],1%
same,Population Mitotic Cells (%),[7],34%
same,Population Normal (%),[7],97%
same,Population Pyknosed Nuclei (%),[7],8%
same,Population Tubulin-Different-Phenotype (%),[7],1%
same,Total Cell Count,[7],327
same,Population Apoptotic (%),[8],86%
same,Population Fragmented Nuclei (%),[8],25%
same,Population Healthy Nuclei (%),[8],61%
same,Population Membrane Permeable-Phenotype (%),[8],12%
same,Population Mitochondria Different-Phenotype (%),[8],7%
same,Population Mitotic Cells (%),[8],13%
same,Population Pyknosed Nuclei (%),[8],13%
same,Population Tubulin-Different-Phenotype (%),[8],11%
same,Total Cell Count,[8],118
same,Population Apoptotic (%),[9],86%
same,Population Fragmented Nuclei (%),[9],11%
same,Population Healthy Nuclei (%),[9],80%
same,Population Hoechst High Intensity Objects (%),[9],1%
same,Population Membrane Permeable-Phenotype (%),[9],2%
same,Population Mitochondria Different-Phenotype (%),[9],1%
same,Population Mitotic Cells (%),[9],13%
same,Population Normal (%),[9],98%
same,Population Pyknosed Nuclei (%),[9],7%
same,Population Tubulin-Different-Phenotype (%),[9],2%
same,Total Cell Count,[9],512
same,Population Apoptotic (%),[10],90%
same,Population Fragmented Nuclei (%),[10],17%
same,Population Healthy Nuclei (%),[10],74%
same,Population Hoechst High Intensity Objects (%),[10],3%
same,Population Membrane Permeable-Phenotype (%),[10],5%
same,Population Mitochondria Different-Phenotype (%),[10],2%
same,Population Mitotic Cells (%),[10],9%
same,Population Normal (%),[10],96%
same,Population Pyknosed Nuclei (%),[10],8%
same,Population Tubulin-Different-Phenotype (%),[10],3%
same,Total Cell Count,[10],260
same,Population Apoptotic (%),[11],93%
same,Population Fragmented Nuclei (%),[11],18%
same,Population Healthy Nuclei (%),[11],75%
same,Population Hoechst High Intensity Objects (%),[11],2%
same,Population Membrane Permeable-Phenotype (%),[11],5%
same,Population Mitochondria Different-Phenotype (%),[11],1%
same,Population Mitotic Cells (%),[11],6%
same,Population Normal (%),[11],97%
same,Population Pyknosed Nuclei (%),[11],6%
same,Population Tubulin-Different-Phenotype (%),[11],3%
same,Total Cell Count,[11],459
same,Population Apoptotic (%),[12],76%
same,Population Fragmented Nuclei (%),[12],22%
same,Population Healthy Nuclei (%),[12],65%
same,Population Hoechst High Intensity Objects (%),[12],4%
same,Population Membrane Permeable-Phenotype (%),[12],15%
same,Population Mitochondria Different-Phenotype (%),[12],5%
same,Population Mitotic Cells (%),[12],23%
same,Population Normal (%),[12],95%
same,Population Pyknosed Nuclei (%),[12],11%
same,Population Tubulin-Different-Phenotype (%),[12],7%
same,Total Cell Count,[12],149
